In assay [1] the test system is MT2. The experiment in a line: Concentration of compound causing death in 10% or less of cells in the absence of virus in MT2 cells infected with HIV-2 strain (ROD). The assay is classed as functional, Homo sapiens. The gist of the method: (§1)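 Cytotoxicity controls run alongside the Melbourne antiviral test: uninfected MT2 cells at 5 × 10⁴ per well in RF10, or PBMCs at 3.75 × 10⁵ per well in RF10/IL-2, exposed to duplicate drug dilutions made from a 20 mM stock in 60% v/v ethanol. Incubated 6–7 days at 37 °C, 5% CO₂, then viable cells counted by trypan blue exclusion. CC₁₀ is the highest concentration keeping counts ≥90% of the cell-only control.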

Assay [2] has as its system MT2. The assay can be described thus: (§2) Concentration required for causing death in 10% or less of cells in the absence of virus in MT2 cells infected with HIV-1 237288 strain. The assay is classed as functional, Homo sapiens. The gist of the method: as §1
Assay [3] concerns Human immunodeficiency virus 1. The assay can be described thus: Concentration required for causing death in 10% or less of cells in the absence of virus in PBMC cells infected with HIV-1 237288 strain. Format: functional. The gist of the method: as §1
Assay [4] has as its target Human immunodeficiency virus type 1 protease (Human immunodeficiency virus 1) (UniProt Q72874). As to conditions: MT2.
For assay [5] the target is unchanged. The settings on record: PBMC.
The target of assay [6] is Human immunodeficiency virus type 1 protease (Human immunodeficiency virus 1, UniProt Q72874). The experiment in a line: Inhibitory constant against HIV-1 protease.
The subject of assay [7] is MT2. The assay can be described thus: Concentration which causing death in 10% or less of cells in the absence of virus in MT2 cells infected with HIV-1 strain 237288. A digest of the protocol: as §1
Assay [8] has as its system MT2. Described as §2. The assay is classed as functional, Human immunodeficiency virus 1. A digest of the protocol: as §1
Assay [9] concerns MT2. The assay can be described thus: Concentration required for causing death in 10% or less of cells in the absence of virus on MT2 cells infected with HIV-1 strain 237288. The assay is classed as functional, Homo sapiens. The gist of the method: as §1
In assay [10] the target is Human immunodeficiency virus type 1 protease (Human immunodeficiency virus 1) (UniProt Q72874). The assay can be described thus: Inhibition of virion associated RT activity (90% decrease) relative to untreated, infected control on MT2 cells infected with HIV-1 237288 strain. Format: cell-based. A digest of the protocol:
(§3)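 Drug dilutions, from a 20 mM stock in 60% v/v ethanol, added in duplicate to MT2 cells (5 × 10⁴ in RF10) or PBMCs (3.75 × 10⁵ in RF10/IL-2). Virus added immediately after: HIV-1 #237288 or HIV-2 ROD, 200 TCID₅₀ for MT2 or 300 TCID₅₀ for PBMC. After 6–7 days at 37 °C, supernatant virus precipitated with PEG and virion RT counted by scintillation, as % of virus-only control. IC₅₀ and IC₉₀ are the concentrations giving 50% and 90% reduction.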

Assay [11] shares this target. The experiment in a line: Inhibition of virion associated RT activity relative to untreated, infected control in PBMC cells infected with HIV-1 237288 strain. Format: cell-based. A digest of the protocol: as §3

For the compound `CC(C)CCN(C[C@@H](O)[C@@H]1Cc2ccc(cc2)OCCCCCC(=O)N[C@@H](C(C)C)C(=O)N1)S(=O)(=O)c1ccc(N)cc1`, the CC10 worked out at 10000 nM in the assay on MT2 [1], 10000 nM in the assay on MT2 [2] and 50000 nM in assay [3]. Also, the IC90 stood at 220 nM in [4] and 880 nM in assay [5].

On to `CC[C@@H](C)[C@@H]1NC(=O)[C@@H](NC[C@@H](O)[C@H](Cc2ccccc2)NC(=O)[C@@H](NC(=O)c2ccc3ccccc3n2)C(C)C)Cc2ccc(cc2)OCCCNC1=O`, for which the affinity in assay [6] corresponds to a Ki of 0.3 nM.

In the assay on MT2 [7], `CC(C)CN(C[C@@H](O)[C@H](Cc1ccccc1)NC(=O)O[C@H]1CCOC1)S(=O)(=O)c1ccc(N)cc1` had a CC10 of 10000 nM.

Take `CC(C)(C)NC(=O)[C@@H]1CN(Cc2cccnc2)CCN1C[C@@H](O)C[C@@H](Cc1ccccc1)C(=O)N[C@H]1c2ccccc2C[C@H]1O.O`: the CC10 (with MT2 [8]; in [3]) was 10000 nM each time. Also, the 90% effect level in [4] (IC90) was put at 93 nM.

As for `CCC(C)[C@@H]1NC(=O)[C@@H](NC[C@@H](O)C[C@@H](Cc2ccccc2)C(=O)N[C@H]2c3ccccc3C[C@H]2O)Cc2ccc(cc2)OCCCCCNC1=O` (stereo not given in full), the CC10 was found to be 30000 nM in the assay on MT2 [1], 30000 nM with MT2 [9] and 50000 nM in [3]. For the same compound, the IC90 in assay [10] was 100 nM; in [11], 220 nM.

Broadly, the IC90 is the concentration needed for an effect of 90%. A word on the Ki: it is the equilibrium dissociation constant of an inhibitor or competing ligand from its target. A lower Ki goes with a stronger hold on the target.

The values above are taken from ChEMBL document CHEMBL1133648, “Synthesis, stability, antiviral activity, and protease-bound structures of substrate-mimicking constrained macrocyclic inhibitors of HIV-1 protease” (J Med Chem, 2000).
